These results are taken from ChEMBL document CHEMBL1147557, “Glycosyltransferase activity can be selectively modulated by chemical modifications of acceptor substrates” (Bioorg Med Chem Lett, 2004).

Active and inactive are the calls of the source. The rule behind the calls is not given here. Bounds are passed on as bounds.

Series [1] addresses T1, Beta-galactoside alpha-2,6-sialyltransferase 1 (Rattus norvegicus) (UniProt P13721).
T1 sequence (whole entry): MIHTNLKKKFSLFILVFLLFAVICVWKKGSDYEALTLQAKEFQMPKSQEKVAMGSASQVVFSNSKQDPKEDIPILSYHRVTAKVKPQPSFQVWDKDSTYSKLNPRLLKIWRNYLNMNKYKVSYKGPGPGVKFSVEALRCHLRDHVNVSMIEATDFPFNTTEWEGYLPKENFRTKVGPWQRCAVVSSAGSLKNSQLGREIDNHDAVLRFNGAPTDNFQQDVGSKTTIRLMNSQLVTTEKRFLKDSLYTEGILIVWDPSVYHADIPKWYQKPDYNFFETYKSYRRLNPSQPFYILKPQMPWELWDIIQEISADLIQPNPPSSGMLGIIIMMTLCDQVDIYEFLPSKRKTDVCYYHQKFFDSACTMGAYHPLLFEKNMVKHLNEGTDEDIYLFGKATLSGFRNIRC
Kind of series: (§1) Kinetic parameter of sialylation by alpha-2,6-sialyltransferase. The gist of the method:
(§2)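 Rat liver recombinant α-2,6-sialyltransferase transferring CMP-[14C]-Neu5Ac to LacNAc-based acceptors. Apparent kinetic parameters (Km, Vmax) were determined by previously reported assays. Vmax is expressed relative to unmodified LacNAc, which is set at 1.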

Series [2] deals with Alpha-(1,3)-fucosyltransferase 6 (Homo sapiens). Kind of series: Kinetic parameter of […] by fucosyltransferase 6 alpha 1,3.
For series [3] the test system is unchanged. The series can be described thus: Kinetic parameter of […] of compound by fucosyltransferase 6 alpha 1,3; Not active.
Substrate in series [4]: COC[C@@H]1O[C@@H](OC)[C@@H](NC(C)=O)[C@@H](O)[C@@H]1O[C@@H]1O[C@@H](CO)[C@H](O)[C@H](O)[C@@H]1O
The series can be described thus: (§3) Apparent kinetic parameter of sialylation by alpha-2,6-sialyltransferase. Conditions: Rattus norvegicus. An outline of the steps: as §2

Substrate in series [5]: CO[C@@H]1O[C@@H](C(N)=O)[C@@H](O[C@@H]2O[C@@H](CO)[C@H](O)[C@H](O)[C@@H]2O)[C@H](O)[C@@H]1NC(C)=O
The series is described as §3. The conditions noted are these: Rattus norvegicus. The gist of the method: as §2

Substrate in series [6]: COC[C@@H]1O[C@@H](OC)[C@@H](NC(C)=O)[C@@H](O)[C@@H]1O[C@@H]1O[C@@H](CO)[C@H](O)[C@H](O)[C@@H]1OC
The description is as §3. The conditions noted are these: Rattus norvegicus. The gist of the method: as §2

Substrate in series [7]: CO[C@@H]1O[C@@H](CNC=O)[C@@H](O[C@@H]2O[C@@H](CO)[C@H](O)[C@H](O)[C@@H]2O)[C@H](O)[C@@H]1NC(C)=O
Described as §3. The conditions noted are these: Rattus norvegicus. An outline of the steps:
as §2

Substrate in series [8]: CO[C@@H]1O[C@@H](CO)[C@@H](O[C@@H]2O[C@@H](CO)[C@H](O)[C@H](O)[C@@H]2OC)[C@H](O)[C@@H]1NC(C)=O
The description is as §3. Conditions: Rattus norvegicus. The gist of the method:
as §2

Substrate in series [9]: CO[C@@H]1O[C@@H](CNC(C)=O)[C@@H](O[C@@H]2O[C@@H](CO)[C@H](O)[C@H](O)[C@@H]2O)[C@H](O)[C@@H]1NC(C)=O
Described as §3. Conditions: Rattus norvegicus. The gist of the method:
as §2

Substrate in series [10]: CO[C@@H]1O[C@@H](CO)[C@@H](O[C@@H]2O[C@@H](CO)[C@H](O)[C@H](O)[C@@H]2O)[C@H](O)[C@@H]1NC(C)=O
The series is described as §3. Conditions: Rattus norvegicus. An outline of the steps: as §2

Substrate in series [11]: CO[C@@H]1O[C@@H](COS(C)(=O)=O)[C@@H](O[C@@H]2O[C@@H](CO)[C@H](O)[C@H](O)[C@@H]2O)[C@H](O)[C@@H]1NC(C)=O
The series is described as §3. Conditions: Rattus norvegicus. The gist of the method: as §2

Substrate in series [12]: CO[C@@H]1O[C@@H](CN)[C@@H](O[C@@H]2O[C@@H](CO)[C@H](O)[C@H](O)[C@@H]2O)[C@H](O)[C@@H]1NC(C)=O
The description is as §3. The conditions noted are these: Rattus norvegicus. An outline of the steps: as §2

Substrate in series [13]: CO[C@@H]1O[C@@H](CNS(C)(=O)=O)[C@@H](O[C@@H]2O[C@@H](CO)[C@H](O)[C@H](O)[C@@H]2O)[C@H](O)[C@@H]1NC(C)=O
The description is as §3. Conditions: Rattus norvegicus. An outline of the steps:
as §2

Substrate in series [14]: CO[C@@H]1O[C@@H](CNC=O)[C@@H](O[C@@H]2O[C@@H](CO)[C@H](O)[C@H](O)[C@@H]2OC)[C@H](O)[C@@H]1NC(C)=O
Described as §3. Conditions: Rattus norvegicus. The gist of the method: as §2

Substrate in series [15]: CNC(=O)[C@@H]1O[C@@H](OC)[C@@H](NC(C)=O)[C@@H](O)[C@@H]1O[C@@H]1O[C@@H](CO)[C@H](O)[C@H](O)C1O
Described as §3. Conditions: Rattus norvegicus. An outline of the steps:
as §2

Substrate in series [16]: COC[C@@H]1O[C@@H](OC)[C@@H](NC(C)=O)[C@@H](O)[C@@H]1O[C@@H]1O[C@@H](CO)[C@H](O)[C@H](O)[C@@H]1O
The description is as §1. Conditions: Rattus norvegicus. An outline of the steps: as §2

Substrate in series [17]: CO[C@@H]1O[C@@H](C(N)=O)[C@@H](O[C@@H]2O[C@@H](CO)[C@H](O)[C@H](O)[C@@H]2O)[C@H](O)[C@@H]1NC(C)=O
The description is as §1. Conditions: Rattus norvegicus. An outline of the steps:
as §2

Substrate in series [18]: COC[C@@H]1O[C@@H](OC)[C@@H](NC(C)=O)[C@@H](O)[C@@H]1O[C@@H]1O[C@@H](CO)[C@H](O)[C@H](O)[C@@H]1OC
The description is as §1. The conditions noted are these: Rattus norvegicus. The gist of the method:
as §2

Substrate in series [19]: CO[C@@H]1O[C@@H](CNC=O)[C@@H](O[C@@H]2O[C@@H](CO)[C@H](O)[C@H](O)[C@@H]2O)[C@H](O)[C@@H]1NC(C)=O
The series is described as §1. The conditions noted are these: Rattus norvegicus. An outline of the steps: as §2

Substrate in series [20]: CO[C@@H]1O[C@@H](CO)[C@@H](O[C@@H]2O[C@@H](CO)[C@H](O)[C@H](O)[C@@H]2OC)[C@H](O)[C@@H]1NC(C)=O
The series is described as §1. The conditions noted are these: Rattus norvegicus. The gist of the method: as §2

Substrate in series [21]: CO[C@@H]1O[C@@H](CNC(C)=O)[C@@H](O[C@@H]2O[C@@H](CO)[C@H](O)[C@H](O)[C@@H]2O)[C@H](O)[C@@H]1NC(C)=O
The series is described as §1. Conditions: Rattus norvegicus. The gist of the method: as §2

Substrate in series [22]: CO[C@@H]1O[C@@H](CO)[C@@H](O[C@@H]2O[C@@H](CO)[C@H](O)[C@H](O)[C@@H]2O)[C@H](O)[C@@H]1NC(C)=O
The series is described as §1. The conditions noted are these: Rattus norvegicus. An outline of the steps:
as §2

Substrate in series [23]: CO[C@@H]1O[C@@H](COS(C)(=O)=O)[C@@H](O[C@@H]2O[C@@H](CO)[C@H](O)[C@H](O)[C@@H]2O)[C@H](O)[C@@H]1NC(C)=O
The description is as §1. The conditions noted are these: Rattus norvegicus. An outline of the steps: as §2

Substrate in series [24]: CO[C@@H]1O[C@@H](CN)[C@@H](O[C@@H]2O[C@@H](CO)[C@H](O)[C@H](O)[C@@H]2O)[C@H](O)[C@@H]1NC(C)=O
Described as §1. The conditions noted are these: Rattus norvegicus. An outline of the steps:
as §2

Substrate in series [25]: CO[C@@H]1O[C@@H](CNS(C)(=O)=O)[C@@H](O[C@@H]2O[C@@H](CO)[C@H](O)[C@H](O)[C@@H]2O)[C@H](O)[C@@H]1NC(C)=O
The series is described as §1. The conditions noted are these: Rattus norvegicus. The gist of the method: as §2

Substrate in series [26]: CO[C@@H]1O[C@@H](CNC=O)[C@@H](O[C@@H]2O[C@@H](CO)[C@H](O)[C@H](O)[C@@H]2OC)[C@H](O)[C@@H]1NC(C)=O
The series is described as §1. The conditions noted are these: Rattus norvegicus. An outline of the steps: as §2

Substrate in series [27]: CNC(=O)[C@@H]1O[C@@H](OC)[C@@H](NC(C)=O)[C@@H](O)[C@@H]1O[C@@H]1O[C@@H](CO)[C@H](O)[C@H](O)C1O
The description is as §1. Conditions: Rattus norvegicus. The gist of the method: as §2

Turning to `CO[C@@H]1O[C@@H](CNS(C)(=O)=O)[C@@H](O[C@@H]2O[C@@H](CO)[C@H](O)[C@H](O)[C@@H]2O)[C@H](O)[C@@H]1NC(C)=O`, the Vmax / Km is 0.9 in series [1] and 8.7 in [2].

As for `COC[C@@H]1O[C@@H](OC)[C@@H](NC(C)=O)[C@@H](O)[C@@H]1O[C@@H]1O[C@@H](CO)[C@H](O)[C@H](O)[C@@H]1O`, the values for the Vmax / Km in series [1] and in series [2] were 0.2 and 4.5, respectively.

For the molecule `CO[C@@H]1O[C@@H](CO)[C@@H](O[C@@H]2O[C@@H](CO)[C@H](O)[C@H](O)[C@@H]2O)[C@H](O)[C@@H]1NC(C)=O`, in [1], the Vmax / Km is 0.6.

As to `CNC(=O)[C@@H]1O[C@@H](OC)[C@@H](NC(C)=O)[C@@H](O)[C@@H]1O[C@@H]1O[C@@H](CO)[C@H](O)[C@H](O)C1O` (some centres undefined), the results for the Vmax / Km in series [1] and in [2] were 0.08 and 0.4, respectively.

For the molecule `CO[C@@H]1O[C@@H](CNC(C)=O)[C@@H](O[C@@H]2O[C@@H](CO)[C@H](O)[C@H](O)[C@@H]2O)[C@H](O)[C@@H]1NC(C)=O`, the Vmax / Km in series [1] was 0.4; in series [2] it was 6.8.

With `COC(=O)[C@@H]1O[C@@H](OC)[C@@H](NC(C)=O)[C@@H](O)[C@@H]1O[C@@H]1O[C@@H](CO)[C@H](O)[C@H](O)[C@@H]1O`, the Vmax / Km in series [1] was 0.2; in [2] it was 1.2.

In the case of `CO[C@@H]1O[C@@H](CNC=O)[C@@H](O[C@@H]2O[C@@H](CO)[C@H](O)[C@H](O)[C@@H]2OC)[C@H](O)[C@@H]1NC(C)=O`, the Vmax / Km in series [1] stood at 0.3; in series [2], 9.3.

Consider `CO[C@@H]1O[C@@H](COS(C)(=O)=O)[C@@H](O[C@@H]2O[C@@H](CO)[C@H](O)[C@H](O)[C@@H]2O)[C@H](O)[C@@H]1NC(C)=O`, for which the Vmax / Km in [1] turned out to be 1.3; in series [2] it was 3.6.

As for `CO[C@@H]1O[C@@H](C(N)=O)[C@@H](O[C@@H]2O[C@@H](CO)[C@H](O)[C@H](O)[C@@H]2O)[C@H](O)[C@@H]1NC(C)=O`, in [1], the Vmax / Km was determined as 0.02. In addition, the “Vmax / Km” value in series [3] is “inactive”.

For `CO[C@@H]1O[C@@H](CNC=O)[C@@H](O[C@@H]2O[C@@H](CO)[C@H](O)[C@H](O)[C@@H]2O)[C@H](O)[C@@H]1NC(C)=O`, the figures for the Vmax / Km in series [1] and in series [2] were 1.5 and 7.3, respectively.

In the case of `COC[C@@H]1O[C@@H](OC)[C@@H](NC(C)=O)[C@@H](O)[C@@H]1O[C@@H]1O[C@@H](CO)[C@H](O)[C@H](O)[C@@H]1OC`, the Vmax / Km stood at 0.04 in [1] and 6.7 in series [2].

With `CO[C@@H]1O[C@@H](CO)[C@@H](O[C@@H]2O[C@@H](CO)[C@H](O)[C@H](O)[C@@H]2OC)[C@H](O)[C@@H]1NC(C)=O`, the Vmax / Km in [1] amounted to 0.2; in series [2] it was 3.1.

On to `CO[C@@H]1O[C@@H](CN)[C@@H](O[C@@H]2O[C@@H](CO)[C@H](O)[C@H](O)[C@@H]2O)[C@H](O)[C@@H]1NC(C)=O`, for which the Vmax / Km came out at 0.08 in [1] and 1.5 in series [2].

B1: Beta-galactoside alpha-2,6-sialyltransferase 1 (Rattus norvegicus), P13721 (protein)
chain: T1 sequence (whole entry)
One may read the Km as the concentration of substrate that gives half-maximal velocity. On to B1, for which the Km was 4300 µM in [4]; more than 10000 µM in series [5]; 11200 µM in [6]; 1100 µM in [7]; 4100 µM in series [8]; 1400 µM in series [9]. Moreover, the Km in [10] worked out at 1700 µM; in [11], 700 µM; in series [12] it was 5800 µM; in [13], 800 µM; in [14], 3100 µM; in [15] it was 2400 µM. Further, the Vmax in [16] is 0.8; in [17] it was less than 0.2; in series [18] it was 0.5; in series [19] it was 1.6; in series [20], 0.8; in [21], 0.6. Besides, the Vmax in series [22] came to 1; in series [23] it was 0.9; in series [24] it was 0.5; in series [25] it was 0.7; in series [26], 1; in series [27], 0.2.
